Values after ≈ are worked out from the molar mass of the structure shown. One block for each compound: values may come before it.
How the values were obtained:
[1] = system: Enterococcus faecium; experiment: Antimicrobial activity against Enterococcus faecium ATCC 19433 incubated for 20 hrs by microdilution method; type: functional; conditions: ATCC 19433, 20 h
In short: (§1)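 Broth microdilution MIC testing done following CLSI guidelines.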

[2] = system: Staphylococcus aureus; experiment: microbe, parasite or virus in culture; conditions: ATCC 25923, 20 h
[3] = system: Bacillus subtilis; experiment: Inhibition of N-terminal LgBiT-fused Bacillus subtilis NusB expressed in Escherichia coli BL21(DE3)pLysS interaction with C- terminal SmBiT-fused Bacillus subtilis NusE expressed in Escherichia coli BL21(DE3)pLysS at 100 uM preincubated for 10 mins followed by NusE addition and measured after 10 mins by nano-glo luciferase assay relative to control
In short: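 NusB and NusE were mixed 1:1 at 1 µM in PBS, with compound at 100 µM. The read-out was percent inhibition of the NusB-NusE interaction.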

[4] = microbe, parasite or virus in culture; conditions: Enterobacter cloacae, ATCC 13047, 20 h
[5] = system: Staphylococcus aureus; experiment: microbe, parasite or virus in culture; conditions: ATCC 29213, 20 h
[6] = system: Streptococcus pneumoniae; experiment: Antimicrobial activity against Streptococcus pneumoniae ATCC 49619 incubated for 20 hrs by microdilution method; type: functional; conditions: ATCC 49619, 20 h; in short: as §1
[7] = system: Pseudomonas aeruginosa; experiment: Antimicrobial activity against Pseudomonas aeruginosa ATCC 27853 incubated for 20 hrs by microdilution method; type: functional; conditions: ATCC 27853, 20 h; in short: as §1
[8] = system: Acinetobacter baumannii; experiment: Antimicrobial activity against Acinetobacter baumannii ATCC 19606 incubated for 20 hrs by microdilution method; type: functional; conditions: ATCC 19606 = CIP 70.34 = JCM 6841, 20 h; in short: as §1

SMILES: O=[N+]([O-])c1ccc(O)c(CNC2CCCCC2)c1
- MIC [1]: > 256 mg/L
- MIC [2]: > 256 mg/L
- inhibition [3]: 58.2%
- MIC [4]: > 256 mg/L
- MIC [5]: > 256 mg/L
- MIC [6]: > 256 mg/L
- MIC [7]: > 256 mg/L
- MIC [8]: > 256 mg/L

SMILES: O=[N+]([O-])c1ccc(O)c(/C=N/c2ccc(O)cc2)c1
- MIC [1]: > 256 mg/L
- MIC [2]: 4 mg/L (≈ 15.5 µM)
- inhibition [3]: 89.1%
- MIC [4]: > 256 mg/L
- MIC [5]: 8 mg/L (≈ 31 µM)
- MIC [6]: 64 mg/L (≈ 248 µM)
- MIC [7]: > 256 mg/L
- MIC [8]: > 256 mg/L

SMILES: C#Cc1cccc(/N=C/c2cc(O)ccc2[N+](=O)[O-])c1
- MIC [1]: > 256 mg/L
- MIC [2]: 256 mg/L (≈ 961 µM)
- inhibition [3]: 52.2%
- MIC [4]: > 256 mg/L
- MIC [5]: 256 mg/L (≈ 961 µM)
- MIC [6]: > 256 mg/L
- MIC [7]: > 256 mg/L
- MIC [8]: 256 mg/L (≈ 961 µM)

SMILES: O=[N+]([O-])c1ccc(O)c(/C=N/c2ccccc2)c1
- MIC [1]: > 256 mg/L
- MIC [2]: 4 mg/L (≈ 16.5 µM)
- inhibition [3]: 39.2%
- MIC [4]: > 256 mg/L
- MIC [5]: 16 mg/L (≈ 66.1 µM)
- MIC [6]: 32 mg/L (≈ 132 µM)
- MIC [7]: > 256 mg/L
- MIC [8]: 256 mg/L (≈ 1060 µM)

SMILES: O=[N+]([O-])c1ccc(O)c(/C=N/c2ccccc2C(F)(F)F)c1
- MIC [1]: 256 mg/L (≈ 825 µM)
- MIC [2]: 8 mg/L (≈ 25.8 µM)
- inhibition [3]: 53.1%
- MIC [4]: > 256 mg/L
- MIC [5]: 16 mg/L (≈ 51.6 µM)
- MIC [6]: 32 mg/L (≈ 103 µM)
- MIC [7]: > 256 mg/L
- MIC [8]: > 256 mg/L

SMILES: C#Cc1cccc(/N=C/c2cccc([N+](=O)[O-])c2)c1
- MIC [1]: > 256 mg/L
- MIC [2]: 256 mg/L (≈ 1020 µM)
- inhibition [3]: 24.7%
- MIC [4]: > 256 mg/L
- MIC [5]: 128 mg/L (≈ 511 µM)
- MIC [6]: > 256 mg/L
- MIC [7]: > 256 mg/L
- MIC [8]: 16 mg/L (≈ 63.9 µM)

SMILES: C#Cc1cccc(/N=C/c2cc(CC#N)ccc2O)c1
- MIC [1]: > 256 mg/L
- MIC [2]: 256 mg/L (≈ 983 µM)
- inhibition [3]: 49.9%
- MIC [4]: > 256 mg/L
- MIC [5]: > 256 mg/L
- MIC [6]: > 256 mg/L
- MIC [7]: > 256 mg/L
- MIC [8]: 64 mg/L (≈ 246 µM)

SMILES: C#Cc1cccc(/N=C/c2cc([N+](=O)[O-])cc(Br)c2O)c1
- MIC [1]: > 256 mg/L
- MIC [2]: 32 mg/L (≈ 92.7 µM)
- inhibition [3]: 74.1%
- MIC [4]: > 256 mg/L
- MIC [5]: 32 mg/L (≈ 92.7 µM)
- MIC [6]: 128 mg/L (≈ 371 µM)
- MIC [7]: > 256 mg/L
- MIC [8]: 256 mg/L (≈ 742 µM)

SMILES: CC(C)(C)c1ccc(/N=C/c2cc([N+](=O)[O-])ccc2O)cc1
- MIC [1]: > 256 mg/L
- MIC [2]: 4 mg/L (≈ 13.4 µM)
- inhibition [3]: 38.8%
- MIC [4]: > 256 mg/L
- MIC [5]: 32 mg/L (≈ 107 µM)
- MIC [6]: 128 mg/L (≈ 429 µM)
- MIC [7]: > 256 mg/L
- MIC [8]: > 256 mg/L

SMILES: C#Cc1cccc(/N=C/c2cc([N+](=O)[O-])ccc2OC)c1
- MIC [1]: > 256 mg/L
- MIC [2]: > 256 mg/L
- inhibition [3]: 40.4%
- MIC [4]: > 256 mg/L
- MIC [5]: > 256 mg/L
- MIC [6]: > 256 mg/L
- MIC [7]: > 256 mg/L
- MIC [8]: > 256 mg/L

SMILES: CC(C)(C)c1cccc(/N=C/c2cc([N+](=O)[O-])ccc2O)c1
- MIC [1]: > 256 mg/L
- MIC [2]: 4 mg/L (≈ 13.4 µM)
- inhibition [3]: 51.3%
- MIC [4]: > 256 mg/L
- MIC [5]: 16 mg/L (≈ 53.6 µM)
- MIC [6]: 256 mg/L (≈ 858 µM)
- MIC [7]: > 256 mg/L
- MIC [8]: 128 mg/L (≈ 429 µM)

SMILES: C#Cc1cccc(/N=C/c2cc(Cl)cc(Cl)c2O)c1
- MIC [1]: 256 mg/L (≈ 882 µM)
- MIC [2]: 32 mg/L (≈ 110 µM)
- inhibition [3]: 54.2%
- MIC [4]: > 256 mg/L
- MIC [5]: 64 mg/L (≈ 221 µM)
- MIC [6]: 8 mg/L (≈ 27.6 µM)
- MIC [7]: > 256 mg/L
- MIC [8]: 128 mg/L (≈ 441 µM)

SMILES: C#Cc1cccc(/N=C/c2ccccc2O)c1
- MIC [1]: > 256 mg/L
- MIC [2]: 256 mg/L (≈ 1160 µM)
- inhibition [3]: 25.7%
- MIC [4]: > 256 mg/L
- MIC [5]: > 256 mg/L
- MIC [6]: > 256 mg/L
- MIC [7]: > 256 mg/L
- MIC [8]: > 256 mg/L

SMILES: C#Cc1cccc(NCc2cc([N+](=O)[O-])ccc2OC)c1
- MIC [1]: > 256 mg/L
- MIC [2]: > 256 mg/L
- inhibition [3]: 56.1%
- MIC [4]: > 256 mg/L
- MIC [5]: > 256 mg/L
- MIC [6]: > 256 mg/L
- MIC [7]: > 256 mg/L
- MIC [8]: > 256 mg/L

SMILES: C#Cc1cccc(/N=C/c2cccc([N+](=O)[O-])c2O)c1
- MIC [1]: 256 mg/L (≈ 961 µM)
- MIC [2]: 256 mg/L (≈ 961 µM)
- inhibition [3]: 87.7%
- MIC [4]: > 256 mg/L
- MIC [5]: 256 mg/L (≈ 961 µM)
- MIC [6]: 256 mg/L (≈ 961 µM)
- MIC [7]: 256 mg/L (≈ 961 µM)
- MIC [8]: > 256 mg/L

The remaining lines, values ahead:

- MIC [1]: 64 mg/L (≈ 253 µM)
- MIC [2]: 64 mg/L (≈ 253 µM)
- inhibition [3]: 58.3%
- MIC [4]: > 256 mg/L
- MIC [5]: 32 mg/L (≈ 126 µM)
- MIC [6]: 8 mg/L (≈ 31.6 µM)
- MIC [7]: > 256 mg/L
- MIC [8]: > 256 mg/L
SMILES: C#Cc1cccc(NCc2cc(OC)ccc2O)c1

- MIC [1]: 64 mg/L (≈ 258 µM)
- MIC [2]: 32 mg/L (≈ 129 µM)
- inhibition [3]: 64.8%
- MIC [4]: > 256 mg/L
- MIC [5]: 32 mg/L (≈ 129 µM)
- MIC [6]: 16 mg/L (≈ 64.4 µM)
- MIC [7]: > 256 mg/L
- MIC [8]: > 256 mg/L
SMILES: C#Cc1cccc(NCc2cc(C#N)ccc2O)c1

- MIC [1]: 256 mg/L (≈ 925 µM)
- MIC [2]: 8 mg/L (≈ 28.9 µM)
- inhibition [3]: 50%
- MIC [4]: > 256 mg/L
- MIC [5]: 32 mg/L (≈ 116 µM)
- MIC [6]: 64 mg/L (≈ 231 µM)
- MIC [7]: > 256 mg/L
- MIC [8]: > 256 mg/L
SMILES: O=[N+]([O-])c1ccc(O)c(/C=N/c2ccc(Cl)cc2)c1

- MIC [1]: 16 mg/L (≈ 51.2 µM)
- MIC [2]: 4 mg/L (≈ 12.8 µM)
- inhibition [3]: 61.7%
- MIC [4]: 256 mg/L (≈ 820 µM)
- MIC [5]: 4 mg/L (≈ 12.8 µM)
- MIC [6]: 16 mg/L (≈ 51.2 µM)
- MIC [7]: > 256 mg/L
- MIC [8]: 64 mg/L (≈ 205 µM)
SMILES: O=[N+]([O-])c1ccc(O)c(CNc2cccc(C(F)(F)F)c2)c1

- MIC [1]: 32 mg/L (≈ 133 µM)
- MIC [2]: 32 mg/L (≈ 133 µM)
- inhibition [3]: 61.8%
- MIC [4]: > 256 mg/L
- MIC [5]: 32 mg/L (≈ 133 µM)
- MIC [6]: 16 mg/L (≈ 66.3 µM)
- MIC [7]: > 256 mg/L
- MIC [8]: 128 mg/L (≈ 531 µM)
SMILES: C#Cc1cccc(NCc2cc(F)ccc2O)c1

- MIC [1]: 16 mg/L (≈ 54.4 µM)
- MIC [2]: 4 mg/L (≈ 13.6 µM)
- inhibition [3]: 47.4%
- MIC [4]: > 256 mg/L
- MIC [5]: 4 mg/L (≈ 13.6 µM)
- MIC [6]: 16 mg/L (≈ 54.4 µM)
- MIC [7]: > 256 mg/L
- MIC [8]: 256 mg/L (≈ 870 µM)
SMILES: O=[N+]([O-])c1ccc(O)c(CNc2cccc3ccccc23)c1

- MIC [1]: 16 mg/L (≈ 59.6 µM)
- MIC [2]: 16 mg/L (≈ 59.6 µM)
- inhibition [3]: 47.7%
- MIC [4]: > 256 mg/L
- MIC [5]: 16 mg/L (≈ 59.6 µM)
- MIC [6]: 8 mg/L (≈ 29.8 µM)
- MIC [7]: > 256 mg/L
- MIC [8]: 128 mg/L (≈ 477 µM)
SMILES: C#Cc1cccc(NCc2cc([N+](=O)[O-])ccc2O)c1

- MIC [1]: 32 mg/L (≈ 115 µM)
- MIC [2]: 8 mg/L (≈ 28.7 µM)
- inhibition [3]: 53.6%
- MIC [4]: 128 mg/L (≈ 459 µM)
- MIC [5]: 4 mg/L (≈ 14.4 µM)
- MIC [6]: 16 mg/L (≈ 57.4 µM)
- MIC [7]: 256 mg/L (≈ 919 µM)
- MIC [8]: > 256 mg/L
SMILES: O=[N+]([O-])c1ccc(O)c(CNc2ccc(Cl)cc2)c1

- MIC [1]: 32 mg/L (≈ 122 µM)
- MIC [2]: 64 mg/L (≈ 244 µM)
- inhibition [3]: 44.7%
- MIC [4]: > 256 mg/L
- MIC [5]: 32 mg/L (≈ 122 µM)
- MIC [6]: 8 mg/L (≈ 30.5 µM)
- MIC [7]: > 256 mg/L
- MIC [8]: > 256 mg/L
SMILES: C#Cc1cccc(NCc2cc(CC#N)ccc2O)c1

Source: ChEMBL document CHEMBL4364256, “Design, synthesis and biological evaluation of antimicrobial diarylimine and -amine compounds targeting the interaction between the bacterial NusB and NusE proteins” (Eur J Med Chem, 2019)
